Assay results taken from ChEMBL document CHEMBL1122365, “Substituted 1,4-naphthoquinones vs. the ascitic sarcoma 180 of mice” (J Med Chem, 1983).
Converted amounts (≈) assume the structure as drawn.

Legend:
[1] = Effective dose that would give a 25% increase in the survival time against the ascitic sarcoma 180 in mice; assay type: functional, Mus musculus
Procedure, shortened: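 Swiss mice given 10⁶ ascitic sarcoma 180 cells ip on day 0, then one ip dose of compound daily on days 1-3, with several dose levels. T/C is the mean survival of treated mice over the survival of untreated mice. ED25 is the daily dose giving T/C = 125%, interpolated or extrapolated from a semilog plot of T/C vs. log dose.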

Mus musculus [2] = assay: Maximum survival by an optimum dose at 7 mg/kg in treated to that of untreated mice; assay type: functional
[3] = Partition coefficient (logP); assay type: physicochemical; details: octanol/water
Procedure, shortened: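 Shake-flask method: four samples per compound (1.50–20.0 mg) each equilibrated between known volumes of 1-octanol and water. Solute concentration measured spectroscopically in the water phase; octanol-phase concentration taken by difference. Partition coefficient is the ratio of the two concentrations.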

[4] = Tested for acute toxicity which is the single dose given intraperitoneally that will kill one-half of the mice within 5 days; assay type: organism-based; details: mouse, in vivo, ip
Mus musculus [5] = assay: Maximum survival by an optimum dose at 4 mg/kg in treated to that of untreated mice; assay type: functional
[6] = Solubility in water was determined; assay type: physicochemical
Mus musculus [7] = assay: Maximum survival by an optimum dose at 80 mg/kg in treated to that of untreated mice; assay type: functional
Mus musculus [8] = assay: Maximum survival by an optimum dose at 3 mg/kg in treated to that of untreated mice; assay type: functional
Mus musculus [9] = assay: Maximum survival by an optimum dose at 20 mg/kg in treated to that of untreated mice; assay type: functional
Mus musculus [10] = assay: Maximum survival by an optimum dose at 100 mg/kg in treated to that of untreated mice; assay type: functional
Mus musculus [11] = assay: Maximum survival by an optimum dose at 60 mg/kg in treated to that of untreated mice; assay type: functional
Mus musculus [12] = assay: Maximum survival by an optimum dose at 6 mg/kg in treated to that of untreated mice; assay type: functional
Mus musculus [13] = assay: Maximum survival by an optimum dose at 25 mg/kg in treated to that of untreated mice; assay type: functional
Mus musculus [14] = assay: Maximum survival by an optimum dose at 30 mg/kg in treated to that of untreated mice; assay type: functional
[15] = Mus musculus, Sarcoma-180, read-out: ED25

Question: With `CCCOC1=C(Cl)C(=O)c2ccccc2C1=O` as the compound, how does the ED25 [1] read?
Answer: The ED25 was 0.01 mmol/kg.

Question: What about the ED25 [1, 15] of the same compound?
Answer: The ED25 was 2.45 mg/kg.

Question: And the Optimal dose (Mus musculus [2])?
Answer: The Optimal dose was 271%.

Question: And the logP ([3]; read-out: logP)?
Answer: Its logP is 2.95.

Question: What about the LD50 at 120 h [4] of the same compound?
Answer: Its LD50 at 120 h is 20 mg/kg.

Question: Which ED25 [1] does the source give for `CC(=O)NC1=C(Cl)C(=O)c2ccccc2C1=O` here?
Answer: The ED25 was 0.01 mmol/kg.

Question: What about the ED25 [1, 15] of the same compound?
Answer: Its ED25 is 2.97 mg/kg.

Question: And the Optimal dose (Mus musculus [5])?
Answer: The Optimal dose was 284%.

Question: And the solubility [6]?
Answer: Its solubility is 106 µg/mL (≈ 425 µM).

Question: And the logP ([3]; read-out: logP)?
Answer: The logP was 1.42.

Question: What about the LD50 at 120 h [4] of the same compound?
Answer: Its LD50 at 120 h is 11 mg/kg.

Question: Which ED25 [1] does the source give for `O=C1C(Cl)=C(Nc2ccccc2)C(=O)c2ccccc21` here?
Answer: Its ED25 is 0.331 mmol/kg.

Question: And the ED25 [1, 15]?
Answer: Its ED25 is 94 mg/kg.

Question: What about the solubility [6] of the same compound?
Answer: Its solubility is 2.4 µg/mL (≈ 8.46 µM).

Question: What about the Optimal dose (Mus musculus [7]) of the same compound?
Answer: The Optimal dose was 117%.

Question: What about the logP [3] of the same compound?
Answer: Its logP is 4.04.

Question: What about the LD50 at 120 h [4] of the same compound?
Answer: Its LD50 at 120 h is 1600 mg/kg.

Question: Which ED25 [1] does the source give for `CCOC1=C(Cl)C(=O)c2ccccc2C1=O` here?
Answer: Its ED25 is 0.008 mmol/kg.

Question: What about the ED25 [1, 15] of the same compound?
Answer: Its ED25 is 1.97 mg/kg.

Question: And the solubility [6]?
Answer: Its solubility is 34.1 µg/mL (≈ 144 µM).

Question: What about the Optimal dose (Mus musculus [8]) of the same compound?
Answer: The Optimal dose was 230%.

Question: And the logP ([3]; read-out: logP)?
Answer: Its logP is 2.61.

Question: And the LD50 at 120 h [4]?
Answer: The LD50 at 120 h was 16 mg/kg.

Question: Which ED25 [1] does the source give for `NC1=C(Cl)C(=O)c2ccccc2C1=O` here?
Answer: The ED25 was 0.123 mmol/kg.

Question: And the ED25 [1, 15]?
Answer: The ED25 was 25.5 mg/kg.

Question: What about the solubility [6] of the same compound?
Answer: The solubility was 37.7 µg/mL (≈ 182 µM).

Question: And the Optimal dose (Mus musculus [9])?
Answer: The Optimal dose was 112%.

Question: And the logP ([3]; read-out: logP)?
Answer: Its logP is 2.08.

Question: What about the LD50 at 120 h [4] of the same compound?
Answer: The LD50 at 120 h was 800 mg/kg.

Question: For `O=C1C(=O)c2ccccc2C(O)=C1C1CCCC1`, which ED25 [1] is on record?
Answer: Its ED25 is 0.582 mmol/kg.

Question: And the ED25 [1, 15]?
Answer: Its ED25 is 141 mg/kg.

Question: What about the solubility [6] of the same compound?
Answer: The solubility was 9.5 µg/mL (≈ 39.2 µM).

Question: And the Optimal dose (Mus musculus [10])?
Answer: The Optimal dose was 116%.

Question: And the logP ([3]; read-out: logP)?
Answer: The logP was 2.69.

Question: And the LD50 at 120 h [4]?
Answer: The LD50 at 120 h was 400 mg/kg.

Question: With `COC1=C(Cl)C(=O)c2ccccc2C1=O` as the compound, how does the ED25 [1] read?
Answer: The ED25 was 0.011 mmol/kg.

Question: What about the ED25 [1, 15] of the same compound?
Answer: The ED25 was 2.49 mg/kg.

Question: And the Optimal dose (Mus musculus [5])?
Answer: The Optimal dose was 315%.

Question: And the solubility [6]?
Answer: Its solubility is 39.3 µg/mL (≈ 177 µM).

Question: And the logP ([3]; read-out: logP)?
Answer: Its logP is 2.15.

Question: And the LD50 at 120 h [4]?
Answer: The LD50 at 120 h was 14 mg/kg.

Question: With `COC1=CC(=O)c2ccccc2C1=O` [2-Methoxy-1,4-naphthoquinone] as the compound, how does the ED25 [1] read?
Answer: Its ED25 is 0.262 mmol/kg.

Question: And the ED25 [1, 15]?
Answer: Its ED25 is 49.3 mg/kg.

Question: What about the solubility [6] of the same compound?
Answer: Its solubility is 31.3 µg/mL (≈ 166 µM).

Question: What about the Optimal dose (Mus musculus [11]) of the same compound?
Answer: The Optimal dose was 154%.

Question: What about the logP ([3]; read-out: logP) of the same compound?
Answer: The logP was 1.59.

Question: What about the LD50 at 120 h [4] of the same compound?
Answer: The LD50 at 120 h was 320 mg/kg.

Question: What does the source list for `O=C1C(Cl)=C(Cl)C(=O)c2ccccc21` [Dichlon]?
Answer: ED25 [1]: 0.022 mmol/kg; ED25 [1, 15]: 4.89 mg/kg; logP ([3]; read-out: logP): 3.16; Optimal dose (Mus musculus [12]): 189%

Question: Which ED25 [1] does the source give for `O=C1C=C(O)C(=O)c2ccccc21` [LAWSONE] here?
Answer: The ED25 was 0.19 mmol/kg.

Question: What about the ED25 [1, 15] of the same compound?
Answer: The ED25 was 33 mg/kg.

Question: And the solubility [6]?
Answer: The solubility was 255 µg/mL (≈ 1460 µM).

Question: And the Optimal dose (Mus musculus [13])?
Answer: The Optimal dose was 104%.

Question: What about the logP ([3]; read-out: logP) of the same compound?
Answer: The logP was 1.07.

Question: And the LD50 at 120 h [4]?
Answer: Its LD50 at 120 h is 100 mg/kg.

Question: What does the source list for `CC1=CC(=O)c2ccccc2C1=O` [MENADIONE]?
Answer: ED25 [1]: 0.174 mmol/kg; ED25 [1, 15]: 30 mg/kg; solubility [6]: 10.6 µg/mL (≈ 61.6 µM); Optimal dose (Mus musculus [14]): 126%; logP ([3]; read-out: logP): 2.25; LD50 at 120 h [4]: 150 mg/kg

Question: With `O=C1C=CC(=O)c2ccccc21` [NAPHTHOQUINONE] as the compound, how does the ED25 [1] read?
Answer: The ED25 was 0.012 mmol/kg.

Question: What about the ED25 [1, 15] of the same compound?
Answer: The ED25 was 1.9 mg/kg.

Question: What about the solubility [6] of the same compound?
Answer: The solubility was 89.4 µg/mL (≈ 565 µM).

Question: What about the Optimal dose (Mus musculus [8]) of the same compound?
Answer: Its Optimal dose is 347%.

Question: And the logP ([3]; read-out: logP)?
Answer: Its logP is 1.74.

Question: And the LD50 at 120 h [4]?
Answer: Its LD50 at 120 h is 5.5 mg/kg.
